# Results reported in ChEMBL document CHEMBL4376812 (J Med Chem, 2019).
# What was measured:
# [1] = MRT in dog at 2 mg/kg, iv; type: ADME, organism-based, Canis lupus familiaris; conditions: in vivo
# Outline: (§1)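 Dog and monkey iv PK: 2 mg/kg given by iv administration. Clearance (mL min⁻¹ kg⁻¹), Vss, T1/2 (h) and MRT (h) were derived.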
# Cytochrome P450 3A4 = Cytochrome P450 3A4 (Homo sapiens, UniProt P08684); assay: Inhibition of CYP3A4 (unknown origin); type: ADME
# Outline: (§2)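 Inhibition of CYP1A2, 2C9, 2C19, 2D6 and 3A4, read out as IC50. The highest concentration tested was 40 μM.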
# [2] = MRT in cynomolgus monkey at 2 mg/kg, iv; type: ADME, organism-based, Macaca fascicularis; conditions: in vivo; outline: as §1
# [3] = Drug metabolism in C57BL/6 mouse assessed as N-dealkylation of compound by measuring primary amide metabolite formation in mouse plasma by deuterium kinetic isotope effect; type: ADME
# Outline: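 Circulating primary amide metabolite, formed by N-dealkylation of the deuteromethyl amide, was measured in the mouse, dog and monkey PK studies (10 mg/kg po; iv arms). The lower limit of detection was about 2 nM.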
# [4] = Permeability coefficient, Kp across basolateral to apical side in human Caco2 cells; type: ADME, cell-based; conditions: Caco-2, read-out: permeability
# Outline: (§3)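 Caco-2 monolayer permeability measured in both directions, apical-to-basal and basal-to-apical, reported as Pc in nm/s. An efflux ratio was calculated from the two directions.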
# [5] = Permeability coefficient, Kp across apical to basolateral side in human Caco2 cells; type: ADME, cell-based; conditions: Caco-2, read-out: permeability; outline: as §3
# [6] = Volume of distribution at steady state in cynomolgus monkey at 2 mg/kg, iv; type: ADME, organism-based, Macaca fascicularis; conditions: in vivo, read-out: Vdss
# Outline: (§4)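 Single intravenous dose in 80% PEG 400/20% water. V_ss was taken from the iv plasma PK profile.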
# Cytochrome P450 2C9 = Cytochrome P450 2C9 (Homo sapiens, UniProt P11712); assay: Inhibition of CYP2C9 (unknown origin); type: ADME; outline: as §2
# [7] = Metabolic stability in rat liver microsomes assessed as half life; type: ADME, Microsome
# Outline: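 Liver microsomes from human, rat, mouse, dog, cynomolgus monkey and rabbit were incubated with compound. Stability is reported as half-life (T1/2, min). Values are means of at least three separate experiments.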
# Cytochrome P450 1A2 = target: T1, Cytochrome P450 1A2 (Homo sapiens, UniProt P05177); assay: Inhibition of CYP1A2 (unknown origin); type: ADME; outline: as §2
# T1 sequence (P05177 whole entry): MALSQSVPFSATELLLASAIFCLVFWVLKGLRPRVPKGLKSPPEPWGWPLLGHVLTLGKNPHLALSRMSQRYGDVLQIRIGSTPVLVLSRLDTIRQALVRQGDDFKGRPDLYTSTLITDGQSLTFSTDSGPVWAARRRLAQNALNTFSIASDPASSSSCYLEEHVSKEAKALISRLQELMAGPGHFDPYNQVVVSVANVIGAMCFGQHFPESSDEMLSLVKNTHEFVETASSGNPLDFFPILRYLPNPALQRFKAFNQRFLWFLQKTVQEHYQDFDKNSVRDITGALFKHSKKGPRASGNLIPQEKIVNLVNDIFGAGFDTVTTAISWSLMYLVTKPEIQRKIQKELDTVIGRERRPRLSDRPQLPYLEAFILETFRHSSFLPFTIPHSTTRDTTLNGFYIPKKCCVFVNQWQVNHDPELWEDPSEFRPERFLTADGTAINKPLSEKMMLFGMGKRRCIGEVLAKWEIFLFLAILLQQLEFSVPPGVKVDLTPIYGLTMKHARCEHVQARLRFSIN
# [8] = AUC in cynomolgus monkey at 10 mg/kg, po; type: ADME, organism-based, Macaca fascicularis; conditions: in vivo
# Outline: (§5)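 Oral PK: single dose of 10 mg/kg as a solution in ethanol/TPGS/PEG 300 (5:5:90) given to mouse, dog and monkey. Cmax (μM), AUC (μM × h) and bioavailability F (%) were derived, with F taken against the iv arm.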
# [9] = Volume of distribution at steady state in C57BL/6 mouse at 1 mg/kg, iv; type: ADME, organism-based; conditions: in vivo, read-out: Vdss; outline: as §4
# Cytochrome P450 2C19 = Cytochrome P450 2C19 (Homo sapiens, UniProt P33261); assay: Inhibition of CYP2C19 (unknown origin); type: ADME; outline: as §2
# [10] = Time during which drug concentration exceed invitro IC50 for TYK2 in mouse whole blood assessed as decrease in IFNalpha-induced STAT1 phosphorylation in C57BL/6 mouse at 15 mg/kg, po via gavage bid for 9 days with first dose given prior to first IL23 challenge and twice a day thereafter; type: ADME, organism-based; conditions: in vivo, 216 h
# Outline: (§6)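 Drug levels were measured in the animals of the IL-23 acanthosis study, dosed orally twice daily. The duration was the time, in hours, that levels stayed at or above the in vitro mouse whole blood IC50 for IFNα-induced pSTAT1.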
# [11] = AUC in C57BL/6 mouse at 10 mg/kg, po; type: ADME, organism-based; conditions: in vivo; outline: as §5
# [12] = Metabolic stability in mouse liver microsomes assessed as compound remaining incubated for 10 mins; type: ADME, Microsome; conditions: read-out: Stability
# Outline: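 Mouse liver microsomal stability, reported as percent of parent remaining after a 10 min incubation. Values are means of at least three experiments unless otherwise noted.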
# [13] = Clearance in cynomolgus monkey at 2 mg/kg, iv; type: ADME, organism-based, Macaca fascicularis; conditions: in vivo; outline: as §1
# [14] = Time during which drug concentration exceed invitro IC50 for TYK2 in mouse whole blood assessed as decrease in IFNalpha-induced STAT1 phosphorylation in C57BL/6 mouse at 7.5 mg/kg, po via gavage bid for 9 days with first dose given prior to first IL23 challenge and twice a day thereafter; type: ADME, organism-based; conditions: in vivo, 216 h; outline: as §6
# [15] = Oral bioavailability in C57BL/6 mouse at 10 mg/kg; type: ADME, organism-based; conditions: in vivo; outline: as §5
# Cytochrome P450 2D6 = Cytochrome P450 2D6 (Homo sapiens, UniProt P10635); assay: Inhibition of CYP2D6 (unknown origin); type: ADME; outline: as §2
# [16] = Aqueous solubility of crystalline free base form of compound at pH 7.4; type: physicochemical; conditions: aqueous medium
# Outline: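 Aqueous solubility of the crystalline free base, measured at pH 7.4 and reported in μg/mL.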
# [17] = Half life in C57BL/6 mouse at 1 mg/kg, iv; type: ADME, organism-based; conditions: in vivo
# Outline: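 Mouse iv PK: 1 mg/kg in 80% PEG 400/20% water. Terminal half-life reported in hours.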
# [18] = MRT in C57BL/6 mouse at 1 mg/kg, iv; type: ADME, organism-based; conditions: in vivo
# Outline: (§7)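 Mouse iv PK: 1 mg/kg given in 80% PEG 400/20% water. Clearance (mL min⁻¹ kg⁻¹) and MRT (h) were derived.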
# [19] = Oral bioavailability in cynomolgus monkey at 10 mg/kg; type: ADME, organism-based, Macaca fascicularis; conditions: in vivo; outline: as §5
# hERG (KCNH2) = hERG (KCNH2) (Homo sapiens, UniProt Q12809); assay: Inhibition of human ERG at 10 uM by patch-clamp assay relative to control
# Outline: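 hERG potassium channel patch clamp assay, read as percent inhibition at 10 μM (n = 7).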
# [20] = AUC in dog at 10 mg/kg, po; type: ADME, organism-based, Canis lupus familiaris; conditions: in vivo; outline: as §5
# [21] = Volume of distribution at steady state in dog at 2 mg/kg, iv; type: ADME, organism-based, Canis lupus familiaris; conditions: in vivo, read-out: Vdss; outline: as §4
# [22] = Time during which drug concentration exceed invitro IC50 for TYK2 in mouse whole blood assessed as decrease in IFNalpha-induced STAT1 phosphorylation in C57BL/6 mouse at 30 mg/kg, po via gavage bid for 9 days with first dose given prior to first IL23 challenge and twice a day thereafter; type: ADME, organism-based; conditions: in vivo, 216 h; outline: as §6
# [23] = Protein binding in mouse assessed as unbound fraction; type: ADME
# [24] = Half life in cynomolgus monkey at 2 mg/kg, iv; type: ADME, organism-based, Macaca fascicularis; conditions: in vivo; outline: as §1
# [25] = Clearance in C57BL/6 mouse at 1 mg/kg, iv; type: ADME, organism-based; conditions: in vivo; outline: as §7
# Sequence of Cytochrome P450 2C9 (P11712 whole entry): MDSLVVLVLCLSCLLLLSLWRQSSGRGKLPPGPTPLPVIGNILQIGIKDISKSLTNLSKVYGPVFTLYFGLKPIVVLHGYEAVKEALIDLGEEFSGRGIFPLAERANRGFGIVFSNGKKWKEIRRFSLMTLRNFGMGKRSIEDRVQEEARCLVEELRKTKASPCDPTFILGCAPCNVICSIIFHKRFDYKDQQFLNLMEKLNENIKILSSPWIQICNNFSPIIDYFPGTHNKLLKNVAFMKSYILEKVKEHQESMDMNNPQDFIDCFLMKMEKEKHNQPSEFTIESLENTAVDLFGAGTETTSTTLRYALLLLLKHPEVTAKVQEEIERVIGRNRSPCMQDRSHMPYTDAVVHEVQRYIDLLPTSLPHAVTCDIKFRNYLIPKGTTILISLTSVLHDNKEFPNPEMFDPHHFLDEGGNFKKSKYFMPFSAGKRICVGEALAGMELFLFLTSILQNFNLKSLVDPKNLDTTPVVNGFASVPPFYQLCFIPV
# Sequence of Cytochrome P450 2C19 (P33261 whole entry): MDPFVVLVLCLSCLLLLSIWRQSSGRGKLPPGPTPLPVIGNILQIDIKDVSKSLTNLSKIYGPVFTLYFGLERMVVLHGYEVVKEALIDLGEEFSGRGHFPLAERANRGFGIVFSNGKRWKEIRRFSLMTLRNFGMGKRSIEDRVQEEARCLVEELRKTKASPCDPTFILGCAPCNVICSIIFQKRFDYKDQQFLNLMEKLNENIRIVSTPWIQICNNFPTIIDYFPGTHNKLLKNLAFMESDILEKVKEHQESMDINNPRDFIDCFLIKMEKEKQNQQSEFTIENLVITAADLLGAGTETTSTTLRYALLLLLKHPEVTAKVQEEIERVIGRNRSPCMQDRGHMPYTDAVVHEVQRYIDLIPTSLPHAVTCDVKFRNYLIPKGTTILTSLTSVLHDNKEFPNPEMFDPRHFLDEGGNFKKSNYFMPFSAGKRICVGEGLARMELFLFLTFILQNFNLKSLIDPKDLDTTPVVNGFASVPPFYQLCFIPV
# Sequence of hERG (KCNH2) (Q12809 whole entry): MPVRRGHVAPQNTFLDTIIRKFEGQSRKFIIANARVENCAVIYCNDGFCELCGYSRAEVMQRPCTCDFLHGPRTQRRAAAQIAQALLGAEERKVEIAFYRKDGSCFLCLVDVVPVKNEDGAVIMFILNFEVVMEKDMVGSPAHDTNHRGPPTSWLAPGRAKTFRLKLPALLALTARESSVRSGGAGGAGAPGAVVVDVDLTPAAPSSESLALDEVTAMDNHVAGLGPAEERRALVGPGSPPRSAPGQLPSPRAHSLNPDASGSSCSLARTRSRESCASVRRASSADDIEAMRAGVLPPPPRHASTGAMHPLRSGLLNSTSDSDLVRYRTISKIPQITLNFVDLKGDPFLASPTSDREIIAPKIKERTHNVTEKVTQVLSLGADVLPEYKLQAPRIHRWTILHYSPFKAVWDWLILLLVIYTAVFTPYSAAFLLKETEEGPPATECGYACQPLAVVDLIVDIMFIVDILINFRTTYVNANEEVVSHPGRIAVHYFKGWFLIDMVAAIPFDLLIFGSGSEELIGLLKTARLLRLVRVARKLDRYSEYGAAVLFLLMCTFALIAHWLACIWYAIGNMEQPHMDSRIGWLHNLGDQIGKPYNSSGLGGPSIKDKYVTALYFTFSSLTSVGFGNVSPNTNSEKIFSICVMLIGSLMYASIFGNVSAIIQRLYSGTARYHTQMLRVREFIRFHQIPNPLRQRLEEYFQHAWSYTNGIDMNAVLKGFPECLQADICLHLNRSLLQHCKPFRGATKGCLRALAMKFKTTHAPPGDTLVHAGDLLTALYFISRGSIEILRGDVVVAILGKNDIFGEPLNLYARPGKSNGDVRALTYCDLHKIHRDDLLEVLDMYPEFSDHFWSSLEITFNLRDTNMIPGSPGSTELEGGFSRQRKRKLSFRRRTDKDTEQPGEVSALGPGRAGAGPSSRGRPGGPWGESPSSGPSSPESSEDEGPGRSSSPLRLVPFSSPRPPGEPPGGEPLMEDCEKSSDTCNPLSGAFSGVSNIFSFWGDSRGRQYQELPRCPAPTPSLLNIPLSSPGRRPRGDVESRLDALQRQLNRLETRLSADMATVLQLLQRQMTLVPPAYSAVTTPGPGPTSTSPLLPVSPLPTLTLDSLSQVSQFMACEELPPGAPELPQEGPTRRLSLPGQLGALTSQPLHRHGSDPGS
# Sequence of Cytochrome P450 2D6 (P10635 whole entry): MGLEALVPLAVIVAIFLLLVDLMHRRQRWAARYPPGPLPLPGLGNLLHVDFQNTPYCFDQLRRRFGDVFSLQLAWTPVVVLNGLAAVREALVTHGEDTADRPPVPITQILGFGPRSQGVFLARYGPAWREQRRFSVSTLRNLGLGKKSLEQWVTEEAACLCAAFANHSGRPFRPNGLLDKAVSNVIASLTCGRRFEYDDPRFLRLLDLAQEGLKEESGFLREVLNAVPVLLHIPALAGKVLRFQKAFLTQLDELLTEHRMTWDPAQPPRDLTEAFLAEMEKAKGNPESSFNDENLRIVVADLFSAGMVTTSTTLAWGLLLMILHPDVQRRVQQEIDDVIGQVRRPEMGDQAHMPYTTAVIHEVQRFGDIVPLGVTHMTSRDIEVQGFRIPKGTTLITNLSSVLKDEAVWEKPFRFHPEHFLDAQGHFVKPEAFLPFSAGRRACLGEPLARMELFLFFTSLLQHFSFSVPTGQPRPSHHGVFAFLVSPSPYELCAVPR
# Sequence of Cytochrome P450 3A4 (P08684 whole entry): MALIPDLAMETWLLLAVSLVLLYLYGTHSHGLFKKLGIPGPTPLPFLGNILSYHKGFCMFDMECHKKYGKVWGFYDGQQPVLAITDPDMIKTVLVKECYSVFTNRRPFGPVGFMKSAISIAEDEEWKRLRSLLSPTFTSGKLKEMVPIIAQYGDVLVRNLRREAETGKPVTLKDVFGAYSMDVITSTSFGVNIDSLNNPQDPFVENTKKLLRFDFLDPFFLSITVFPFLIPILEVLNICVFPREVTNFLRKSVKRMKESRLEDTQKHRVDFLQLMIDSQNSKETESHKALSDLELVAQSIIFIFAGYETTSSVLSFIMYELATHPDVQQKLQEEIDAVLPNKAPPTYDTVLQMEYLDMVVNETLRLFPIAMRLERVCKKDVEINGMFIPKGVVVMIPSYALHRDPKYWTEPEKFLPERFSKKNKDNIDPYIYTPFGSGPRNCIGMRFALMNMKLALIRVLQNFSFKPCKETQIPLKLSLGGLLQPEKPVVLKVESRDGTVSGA
structure (smiles),measurement,setting,value
[2H]C([2H])([2H])NC(=O)c1nnc(NC(=O)C2CC2)cc1Nc1cccc(-c2ncn(C)n2)c1OC [DEUCRAVACITINIB],MRT,[1],5.5 h
same,IC50,Cytochrome P450 3A4,> 40 µM
same,MRT,[2],7 h
same,Drug metabolism,[3],< 2 nM
same,Papp B→A,[4],74 ×10⁻⁶ cm/s
same,Papp A→B,[5],7 ×10⁻⁶ cm/s
same,Vd,[6],2 L/kg
same,IC50,Cytochrome P450 2C9,> 40 µM
same,half-life,[7],> 2 h
same,IC50,Cytochrome P450 1A2,> 40 µM
same,AUC,[8],75.7 µM·h
same,Vd,[9],2.9 L/kg
same,IC50,Cytochrome P450 2C19,> 40 µM
same,T>IC50,[10],21 h
same,AUC,[11],36.4 µM·h
same,remaining at 10 min,[12],89%
same,clearance,[13],4.8 mL/min/kg
same,T>IC50,[14],19 h
same,bioavailability,[15],122%
same,IC50,Cytochrome P450 2D6,> 40 µM
same,solubility,[16],5.2 µg/mL
same,half-life,[17],4.2 h
same,MRT,[18],3.6 h
same,bioavailability,[19],87%
same,inhibition at 10 µM,hERG (KCNH2),26%
same,AUC,[20],73.6 µM·h
same,Vd,[21],2.3 L/kg
same,T>IC50,[22],24 h
same,fraction unbound,[23],0.15
same,half-life,[24],5.3 h
same,clearance,[25],13.2 mL/min/kg
